Results as given in ChEMBL document CHEMBL3997796 (J Med Chem, 2017).
pEC50, pIC50: −log10 of the molar value. Active and inactive are the calls of the source. The rule behind the calls is not given here.

Key:
Autotaxin [1] = target: T1, Autotaxin (Homo sapiens, UniProt Q13822); assay: Inhibition of recombinant human C-terminal FLAg-tagged ATX nucleotide pyrophosphate phosphatase activity expressed in baculovirus infected sf9 cells using pNP-TMP as substrate measured every 2 mins for 1 hr by fluorescence assay
[2] = target: T2, Glycerophosphocholine cholinephosphodiesterase ENPP6 (Homo sapiens) (UniProt Q6UWR7); assay: Inhibition of ENPP6 (unknown origin) using pNPPC as substrate measured every 2 mins for 1 hr by […]
T2 sequence (whole entry): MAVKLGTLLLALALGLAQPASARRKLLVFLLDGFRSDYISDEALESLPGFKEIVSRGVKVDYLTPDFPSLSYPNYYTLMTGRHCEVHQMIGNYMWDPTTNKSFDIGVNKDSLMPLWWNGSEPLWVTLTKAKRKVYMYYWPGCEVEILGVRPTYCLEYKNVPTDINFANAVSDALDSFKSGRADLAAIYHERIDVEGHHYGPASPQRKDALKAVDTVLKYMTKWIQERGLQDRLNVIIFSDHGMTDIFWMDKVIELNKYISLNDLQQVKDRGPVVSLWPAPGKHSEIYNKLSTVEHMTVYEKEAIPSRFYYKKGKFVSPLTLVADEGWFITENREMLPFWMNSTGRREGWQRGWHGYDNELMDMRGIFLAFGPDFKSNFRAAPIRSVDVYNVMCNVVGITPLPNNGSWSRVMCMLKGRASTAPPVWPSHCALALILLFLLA
Outline: (§1)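 10 nM ENPP6 or ENPP7, 10 μM pNPPC, compound 0–10 μM, triplicate; ENPP6 buffer 100 mM Tris, 500 mM NaCl, 0.05% Triton pH 9.0; ENPP7 buffer 50 mM Tris, 150 mM NaCl, 10 mM taurocholate pH 8.5; 405 nm absorbance every 2 min for 1 h.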

[3] = target: Lysophosphatidic acid receptor 2 (Homo sapiens) (UniProt Q9HBW0); assay: Agonist activity at LPA2 receptor (unknown origin) expressed in MEF cells assessed as increase in intracellular calcium level up to 10 uM measured every 3.42 secs for 70 secs by Fura-2-AM dye based fluorescence assay; type: functional, cell-based
Lysophosphatidic acid receptor 2 (Homo sapiens), sequence (Q9HBW0 whole entry): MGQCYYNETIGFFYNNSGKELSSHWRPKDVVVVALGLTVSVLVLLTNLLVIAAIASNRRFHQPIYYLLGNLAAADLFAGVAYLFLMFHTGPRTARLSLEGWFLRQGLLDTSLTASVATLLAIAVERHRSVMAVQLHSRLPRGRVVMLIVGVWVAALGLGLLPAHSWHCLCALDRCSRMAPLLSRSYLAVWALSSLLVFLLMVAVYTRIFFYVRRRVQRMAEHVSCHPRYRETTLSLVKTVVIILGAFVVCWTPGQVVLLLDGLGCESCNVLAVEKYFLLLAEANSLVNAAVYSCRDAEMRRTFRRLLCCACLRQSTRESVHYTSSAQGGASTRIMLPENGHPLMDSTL

Autotaxin [4] = target: T1, Autotaxin; assay: Inhibition of ATX (unknown origin) expressed in human A2058 cells assessed as inhibition of LPC-induced cell invasion at 10 uM after 20 hrs by calcein-AM dye based matrigel-mediated Boyden chamber assay
[5] = target: Lysophosphatidic acid receptor 4 (Homo sapiens) (UniProt Q99677); assay: Antagonist activity at LPA4 receptor (unknown origin) expressed in CHO cells assessed as inhibition of LPA-induced intracellular calcium level up to 100 uM measured every 3.42 secs for 70 secs by Fura-2-AM dye based fluorescence assay; type: functional, cell-based
Lysophosphatidic acid receptor 4 (Homo sapiens), sequence (Q99677 whole entry): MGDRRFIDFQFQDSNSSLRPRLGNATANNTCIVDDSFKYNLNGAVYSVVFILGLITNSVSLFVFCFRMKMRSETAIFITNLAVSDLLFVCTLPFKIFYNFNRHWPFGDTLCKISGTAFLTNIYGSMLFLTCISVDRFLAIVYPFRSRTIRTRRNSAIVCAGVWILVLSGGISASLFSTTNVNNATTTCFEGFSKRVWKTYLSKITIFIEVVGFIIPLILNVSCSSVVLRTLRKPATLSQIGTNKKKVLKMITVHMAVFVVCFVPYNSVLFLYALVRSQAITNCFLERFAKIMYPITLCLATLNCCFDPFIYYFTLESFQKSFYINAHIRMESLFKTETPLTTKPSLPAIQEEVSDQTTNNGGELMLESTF

[6] = Stability in mouse 4T1 cells assessed as parent compound remaining at 10 uM after 16 hrs by LC-MS/MS method; type: ADME, cell-based; settings: read-out: Stability
Outline: (§2)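 4T1 cells (1 × 10^4/well) attached overnight, then 10 μM compound in DMEM with 1% charcoal-stripped FBS (0.1% DMSO final); quadruplicate samples at 0, 16, 40 h, centrifuged, diethyl ether extracted twice, LC-MS/MS peak areas normalized to 0 h.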

[7] = target: T3, Lysophosphatidic acid receptor 3 (Homo sapiens) (UniProt Q9UBY5); assay: Agonist activity at LPA3 receptor (unknown origin) expressed in rat RH7777 cells assessed as increase in intracellular calcium level up to 10 uM measured every 3.42 secs for 70 secs by Fura-2-AM dye based fluorescence assay; type: functional, cell-based
T3 sequence (whole entry): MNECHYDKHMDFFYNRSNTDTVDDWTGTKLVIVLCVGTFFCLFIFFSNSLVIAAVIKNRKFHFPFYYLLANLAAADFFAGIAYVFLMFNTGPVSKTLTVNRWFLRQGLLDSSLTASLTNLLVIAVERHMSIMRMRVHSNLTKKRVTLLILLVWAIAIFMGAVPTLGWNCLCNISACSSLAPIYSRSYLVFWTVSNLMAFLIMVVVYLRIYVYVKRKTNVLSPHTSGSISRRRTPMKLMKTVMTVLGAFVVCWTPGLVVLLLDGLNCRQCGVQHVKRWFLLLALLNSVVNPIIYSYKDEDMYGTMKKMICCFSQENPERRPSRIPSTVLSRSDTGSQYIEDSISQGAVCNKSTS

[8] = Stability in mouse 4T1 cells assessed as parent compound remaining at 10 uM after 40 hrs by LC-MS/MS method; type: ADME, cell-based; settings: read-out: Stability; outline: as §2
Autotaxin [9] = target: T1, Autotaxin; assay: Competitive inhibition of recombinant human C-terminal FLAg-tagged ATX expressed in baculovirus infected sf9 cells using varying levels of FRET based FS-3 substrate at 0.5 to 2 times IC50 measured every 2 mins for 1 hr by Michaelis-Menten plot analysis
[10] = target: Lysophosphatidic acid receptor 4 (Homo sapiens) (UniProt Q99677); assay: Agonist activity at LPA4 receptor (unknown origin) expressed in CHO cells assessed as increase in intracellular calcium level up to 10 uM measured every 3.42 secs for 70 secs by Fura-2-AM dye based fluorescence assay; type: functional, cell-based
4T1 [11] = assay: Growth inhibition of mouse 4T1 cells up to 10 uM after 48 hrs by CellTiter blue assay; type: cell-based; settings: 4t1, 48 h
[12] = target: T4, Lysophosphatidic acid receptor 1 (Homo sapiens, UniProt Q92633); assay: Antagonist activity at LPA1 receptor (unknown origin) expressed in rat RH7777 cells assessed as inhibition of LPA-induced intracellular calcium level measured every 3.42 secs for 70 secs by Fura-2-AM dye based fluorescence assay; type: functional, cell-based; settings: for pIC50: read-out: IC50
T4 sequence (Q92633 whole entry): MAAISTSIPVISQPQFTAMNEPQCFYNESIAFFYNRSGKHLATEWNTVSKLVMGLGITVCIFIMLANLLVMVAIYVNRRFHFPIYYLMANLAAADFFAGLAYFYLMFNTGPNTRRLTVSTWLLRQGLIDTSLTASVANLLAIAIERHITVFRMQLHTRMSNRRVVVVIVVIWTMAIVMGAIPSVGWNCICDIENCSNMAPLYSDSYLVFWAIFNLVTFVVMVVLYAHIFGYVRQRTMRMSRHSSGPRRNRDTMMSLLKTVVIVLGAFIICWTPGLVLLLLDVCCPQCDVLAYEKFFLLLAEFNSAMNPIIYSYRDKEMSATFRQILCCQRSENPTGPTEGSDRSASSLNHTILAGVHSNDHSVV

[13] = target: Lysophosphatidic acid receptor 5 (Homo sapiens) (UniProt Q9H1C0); assay: Agonist activity at FLAG-tagged LPA5 receptor (unknown origin) expressed in rat B103 cells assessed as increase in intracellular calcium level up to 10 uM measured every 3.42 secs for 70 secs by Fura-2-AM dye based fluorescence assay; type: functional, cell-based
Lysophosphatidic acid receptor 5 (Homo sapiens), sequence (Q9H1C0 whole entry): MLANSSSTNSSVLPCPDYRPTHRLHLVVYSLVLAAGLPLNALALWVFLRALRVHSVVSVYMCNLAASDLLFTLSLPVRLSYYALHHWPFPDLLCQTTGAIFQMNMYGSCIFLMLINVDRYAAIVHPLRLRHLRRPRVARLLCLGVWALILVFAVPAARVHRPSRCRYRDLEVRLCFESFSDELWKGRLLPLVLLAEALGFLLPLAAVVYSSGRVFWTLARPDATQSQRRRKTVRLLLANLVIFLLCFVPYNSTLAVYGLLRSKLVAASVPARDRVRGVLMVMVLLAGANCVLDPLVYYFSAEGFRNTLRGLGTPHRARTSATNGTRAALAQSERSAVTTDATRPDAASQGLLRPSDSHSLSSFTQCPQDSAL

[14] = target: T4, Lysophosphatidic acid receptor 1; assay: Agonist activity at LPA1 receptor (unknown origin) expressed in rat RH7777 cells assessed as increase in intracellular calcium level up to 10 uM measured every 3.42 secs for 70 secs by Fura-2-AM dye based fluorescence assay; type: functional, cell-based
[15] = target: T5, Ectonucleotide pyrophosphatase/phosphodiesterase family member 7 (Homo sapiens) (UniProt Q6UWV6); assay: Inhibition of ENPP7 (unknown origin) using pNPPC as substrate measured every 2 mins for 1 hr by […]; outline: as §1
T5 sequence (whole entry): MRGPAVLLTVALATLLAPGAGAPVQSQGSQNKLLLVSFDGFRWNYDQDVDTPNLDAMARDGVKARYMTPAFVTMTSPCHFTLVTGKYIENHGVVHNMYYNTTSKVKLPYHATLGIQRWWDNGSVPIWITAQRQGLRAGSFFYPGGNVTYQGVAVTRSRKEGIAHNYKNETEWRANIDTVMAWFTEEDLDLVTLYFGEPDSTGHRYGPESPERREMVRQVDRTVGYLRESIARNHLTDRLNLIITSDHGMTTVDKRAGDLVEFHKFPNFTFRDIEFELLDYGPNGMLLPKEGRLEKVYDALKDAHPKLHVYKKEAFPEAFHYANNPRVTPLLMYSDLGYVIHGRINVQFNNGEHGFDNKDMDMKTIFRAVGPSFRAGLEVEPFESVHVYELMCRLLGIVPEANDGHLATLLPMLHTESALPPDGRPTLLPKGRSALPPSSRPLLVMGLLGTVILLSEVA

[16] = target: Lysophosphatidic acid receptor 2 (Homo sapiens) (UniProt Q9HBW0); assay: Antagonist activity at LPA2 receptor (unknown origin) expressed in MEF cells assessed as inhibition of LPA-induced intracellular calcium level up to 100 uM measured every 3.42 secs for 70 secs by Fura-2-AM dye based fluorescence assay; type: functional, cell-based
[17] = target: Lysophosphatidic acid receptor 5 (Homo sapiens) (UniProt Q9H1C0); assay: Antagonist activity at FLAG-tagged LPA5 receptor (unknown origin) expressed in rat B103 cells assessed as inhibition of LPA-induced intracellular calcium level up to 100 uM measured every 3.42 secs for 70 secs by Fura-2-AM dye based fluorescence assay; type: functional, cell-based
[18] = target: T4, Lysophosphatidic acid receptor 1; assay: Antagonist activity at LPA1 receptor (unknown origin) expressed in rat RH7777 cells assessed as inhibition of LPA-induced intracellular calcium level up to 100 uM measured every 3.42 secs for 70 secs by Fura-2-AM dye based fluorescence assay relative to LPA; type: functional, cell-based
Autotaxin [19] = target: T1, Autotaxin; assay: Inhibition of ATX (unknown origin) expressed in human A2058 cells assessed as inhibition of LPC-induced cell invasion after 20 hrs by calcein-AM dye based matrigel-mediated Boyden chamber assay
[20] = target: T3, Lysophosphatidic acid receptor 3 (Homo sapiens); assay: Antagonist activity at LPA3 receptor (unknown origin) expressed in rat RH7777 cells assessed as inhibition of LPA-induced intracellular calcium level up to 100 uM measured every 3.42 secs for 70 secs by Fura-2-AM dye based fluorescence assay; type: functional, cell-based
4T1 [21] = assay: Growth inhibition of mouse 4T1 cells at 10 uM after 48 hrs by CellTiter blue assay; type: cell-based; settings: 4t1, 48 h
B16-F10 = assay: Antitumor activity against mouse B16F10 cells implanted in C57BL/6 mouse assessed as reduction in metastatic tumor nodules on lungs at 1 mg/kg, ip administered daily up to 10 days measured on day 21; type: functional, organism-based
Outline: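 C57BL/6 mice, 8–12 weeks, given 1 × 10^5 B16F10 cells by tail vein; 1 mg/kg i.p. daily from day 0 (before inoculation) to day 10, vehicle PBS with 1% DMSO and 50 μM charcoal-stripped mouse serum albumin; sacrifice day 21, lung nodules counted; one-way ANOVA with Bonferroni.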

Autotaxin [22] = target: T1, Autotaxin; assay: Inhibition of ATX (unknown origin)
4T1 [23] = assay: Growth inhibition of mouse 4T1 cells at 3 uM after 48 hrs by CellTiter blue assay; type: cell-based; settings: 4t1, 48 h
Autotaxin (Mus musculus) = Autotaxin (Mus musculus) (UniProt Q9R1E6); assay: Inhibition of ATX in paclitaxel-resistant mouse 4T1 cells assessed as potentiation of paclitaxel-induced antiproliferative activity by measuring reduction in cell viability at 5 uM measured after 3 days by CellTiter blue assay
Outline: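 Paclitaxel-resistant 4T1-TaxR (stepwise PT 40, 100, 200 nM) grown as mammospheres, 3.5 × 10^3 cells/well in serum-free RPMI with N-2, 20 ng/mL FGF and EGF, 4 days; spheres treated 3 days with 100 nM PT with or without inhibitor at 5 μM; CellTiter Blue; quadruplicate, three experiments.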

[24] = target: T4, Lysophosphatidic acid receptor 1; assay: Agonist activity at LPA1 receptor (unknown origin) expressed in rat RH7777 cells assessed as increase in intracellular calcium level measured every 3.42 secs for 70 secs by Fura-2-AM dye based fluorescence assay; type: functional, cell-based

Row | Structure (SMILES) | inhibition (Autotaxin [1]) | inhibition [2] | Activity [3] | inhibition (Autotaxin [4]) | inhibition [5] | remaining at 16 h, 10 µM [6] [%] | Activity [7] | remaining at 40 h, 10 µM [8] [%] | inhibition (Autotaxin [9]) | Activity [10] | Activity (4T1 [11]) | pIC50 [12] | Activity [13] | Activity [14] | inhibition [15] | inhibition [16] | inhibition [17] | Emax [18] [%] | inhibition (Autotaxin [19]) | inhibition [20] | also measured
1 | O=C(Nc1cc(F)c(Cl)c(F)c1)c1cc(S(=O)(=O)N2CCOCC2)c(Cl)cc1Cl | inactive | inactive | inactive | Active | inactive | 101 | inactive | 108 | Active | inactive | Non-Toxic | 5.21 to 5.22 | inactive | inactive | inactive | inactive | inactive | 51 | Dose-dependent effect | inactive | 
2 | O=S(=O)(c1cc(C(=S)Nc2cc(F)c(F)c(F)c2)c(Cl)cc1Cl)N1CCOCC1 | inactive | inactive |  | Active | inactive | 93.2 |  | 102 | Active |  |  |  |  |  | inactive | inactive | inactive |  | Dose-dependent effect | inactive | Activity (4T1 [21]): Toxic; Activity (B16-F10): Active; IC50 [12]: Not Active
3 | O=C(Nc1cccc(F)c1)c1cc(S(=O)(=O)N2CCOCC2)c(Cl)cc1Cl | inactive | inactive |  |  |  | 79.7 |  | 79.5 | Active |  |  |  |  |  | inactive |  |  |  |  |  | pIC50 (Autotaxin [22]): 6.94
4 | CCCCCCCCCCCCCCCc1ccc(CP(=O)(O)O)cc1 |  |  |  | Active |  |  |  |  |  |  | Non-Toxic |  |  |  |  |  |  |  |  |  | Activity (4T1 [23]): Toxic; inhibition (Autotaxin (Mus musculus)): 25 to 30%
5 | O=C(Nc1cc(Cl)c(F)c(Cl)c1)c1cc(S(=O)(=O)N2CCOCC2)c(Cl)cc1Cl | inactive | inactive | inactive |  | inactive |  | inactive |  | Active | inactive |  | 4.74 | inactive | inactive | inactive | inactive | inactive | 50 |  | inactive | 
6 | CCCCCCCC/C=C\CCCCCCCC(=O)OCC(O)COP(=O)(O)O (configuration not stated) |  |  |  |  |  |  |  |  |  |  |  |  |  |  |  |  |  |  |  |  | pEC50 [24]: 7.10
7 | O=C(Nc1cc(F)c(F)c(F)c1)c1cc(S(=O)(=O)N2CCOCC2)c(Cl)cc1Cl | inactive | inactive | inactive | Active | inactive |  | inactive |  | Active | inactive | Non-Toxic | 4.84 to 4.85 | inactive | inactive | inactive | inactive | inactive | 46.1 | Dose-dependent effect | inactive | Activity (B16-F10): Active; inhibition (Autotaxin (Mus musculus)): 25 to 30%
